Laboratory results published in article PMC3783524 (ACS chemical biology, 2013).
“And” between values parts separate entries of the source, which are not always exact repeats. Equal values may be shown once.

Assays:
DnaK-DnaJ [1] = molecular target: T1, DnaK-DnaJ (Escherichia coli, UniProt P0A6Y8); test: DnaJ-stimulated ATPase activity of DnaK; type: biochemical; details: result in words
In short: (§1)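 Purified E. coli DnaK, DnaJ and GrpE (His-tagged, tag removed by TEV) and the synthetic NRLLLTG peptide. DnaK at 0.6 μM unless noted, with co-chaperone at stated levels, in 100 mM Tris-HCl, 20 mM KCl, 6 mM MgCl2, pH 7.4. Test compound added from DMSO stock. Phosphate release read by malachite green adaptation (absorbance 620 nm). Michaelis-Menten fit. Triplicates, three independent experiments.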

DnaK-GrpE [2] = molecular target: T2, DnaK-GrpE (Escherichia coli, UniProt P0A6Y8); test: GrpE-stimulated ATPase activity of DnaK; type: biochemical; details: for Inhibition of the DnaK-GrpE combination (ATPase): result in words
T2 sequence (P09372 whole entry): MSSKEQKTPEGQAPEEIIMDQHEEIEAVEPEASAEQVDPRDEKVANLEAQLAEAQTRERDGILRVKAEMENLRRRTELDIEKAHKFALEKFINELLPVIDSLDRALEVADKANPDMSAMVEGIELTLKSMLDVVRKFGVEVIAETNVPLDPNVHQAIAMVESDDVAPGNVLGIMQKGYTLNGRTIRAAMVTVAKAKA
T2 sequence (P0A6Y8 whole entry): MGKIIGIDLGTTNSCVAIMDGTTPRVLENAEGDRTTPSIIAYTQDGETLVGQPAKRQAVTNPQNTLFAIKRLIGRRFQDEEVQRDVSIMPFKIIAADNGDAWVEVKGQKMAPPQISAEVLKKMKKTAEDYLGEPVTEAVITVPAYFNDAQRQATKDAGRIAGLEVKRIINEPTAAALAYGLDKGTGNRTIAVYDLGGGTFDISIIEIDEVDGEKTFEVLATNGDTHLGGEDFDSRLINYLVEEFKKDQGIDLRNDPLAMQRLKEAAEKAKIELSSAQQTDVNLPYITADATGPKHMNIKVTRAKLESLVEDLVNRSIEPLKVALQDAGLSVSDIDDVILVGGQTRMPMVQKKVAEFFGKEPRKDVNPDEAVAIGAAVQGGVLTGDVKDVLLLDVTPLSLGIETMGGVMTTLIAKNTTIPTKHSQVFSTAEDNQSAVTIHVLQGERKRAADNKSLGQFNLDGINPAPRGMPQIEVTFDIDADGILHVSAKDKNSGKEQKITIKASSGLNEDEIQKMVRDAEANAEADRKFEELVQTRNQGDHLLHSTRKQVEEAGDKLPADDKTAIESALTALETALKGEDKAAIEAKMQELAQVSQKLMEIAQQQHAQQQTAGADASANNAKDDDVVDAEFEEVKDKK
In short: as §1

DnaK [3] = molecular target: T3, DnaK (Escherichia coli, UniProt P0A6Y8); test: Intrinsic ATPase activity of DnaK alone; type: biochemical; details: result in words
T3 sequence (P0A6Y8 whole entry): as above
In short: as §1

DnaK-peptide = DnaK-peptide (Escherichia coli, UniProt P0A6Y8); test: Peptide substrate; type: biochemical; details: NRLLLTG peptide; result in words
DnaK-peptide, sequence (P0A6Y8 whole entry): as above
In short: as §1

DnaK [4] = molecular target: T3, DnaK; test: Fluorescence polarization, binding of FITC-HLA peptide to DnaK; details: FP assay; result in words
DnaK [5] = molecular target: T3, DnaK; test: Fluorescence polarization, binding of FAM-ATP to DnaK; details: for Competition with FAM-ATP for binding to DnaK: FP assay, result in words
DnaK-GrpE [6] = molecular target: T2, DnaK-GrpE; test: Fluorescence-quenching assay, physical interaction between DnaK and GrpE; type: binding; details: result in words
DnaJ = DnaJ (Escherichia coli, UniProt P08622); test: Isothermal calorimetry, binding to DnaJ
DnaJ, sequence (P08622 whole entry): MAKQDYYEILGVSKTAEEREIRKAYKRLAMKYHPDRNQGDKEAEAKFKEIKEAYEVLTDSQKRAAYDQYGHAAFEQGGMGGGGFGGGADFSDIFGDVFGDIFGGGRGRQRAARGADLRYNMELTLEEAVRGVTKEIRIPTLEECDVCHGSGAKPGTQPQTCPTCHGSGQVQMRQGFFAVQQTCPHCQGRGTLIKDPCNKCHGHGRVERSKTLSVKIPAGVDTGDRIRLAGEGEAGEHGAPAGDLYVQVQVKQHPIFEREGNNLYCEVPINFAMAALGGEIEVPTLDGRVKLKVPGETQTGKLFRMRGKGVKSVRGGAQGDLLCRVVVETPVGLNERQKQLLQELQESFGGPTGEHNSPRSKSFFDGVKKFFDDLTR

GrpE = GrpE (Escherichia coli, UniProt P09372); test: Isothermal calorimetry, binding to GrpE
GrpE, sequence (P09372 whole entry): as the sequence (P09372 whole entry) above

DnaK R56A = DnaK R56A (Escherichia coli, UniProt P0A6Y8, R56A); test: GrpE-stimulation of DnaK mutant R56A, ATPase assay; type: biochemical; details: result in words
DnaK R56A, sequence (P0A6Y8 whole entry R56A): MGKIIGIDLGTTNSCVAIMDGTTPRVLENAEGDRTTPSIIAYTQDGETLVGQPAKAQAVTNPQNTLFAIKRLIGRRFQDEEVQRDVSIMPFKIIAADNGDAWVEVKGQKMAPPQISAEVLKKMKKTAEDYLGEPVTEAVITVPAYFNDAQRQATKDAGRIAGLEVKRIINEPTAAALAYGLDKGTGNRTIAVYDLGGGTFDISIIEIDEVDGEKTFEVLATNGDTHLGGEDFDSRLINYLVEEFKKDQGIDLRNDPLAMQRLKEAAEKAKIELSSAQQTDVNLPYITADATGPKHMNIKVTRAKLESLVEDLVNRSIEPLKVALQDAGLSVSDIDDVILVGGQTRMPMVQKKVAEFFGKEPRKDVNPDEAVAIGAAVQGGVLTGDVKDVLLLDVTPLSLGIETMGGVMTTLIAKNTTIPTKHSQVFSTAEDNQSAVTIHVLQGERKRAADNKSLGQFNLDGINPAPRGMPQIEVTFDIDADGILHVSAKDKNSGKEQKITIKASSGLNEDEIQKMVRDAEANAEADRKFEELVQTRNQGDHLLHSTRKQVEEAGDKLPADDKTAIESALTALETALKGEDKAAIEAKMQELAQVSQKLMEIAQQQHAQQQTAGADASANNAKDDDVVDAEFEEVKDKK
DnaK R56A, sequence (P09372 whole entry, further chain): as the sequence (P09372 whole entry) above

DnaK M89A = DnaK M89A (Escherichia coli, UniProt P0A6Y8, M89A); test: GrpE-stimulation of DnaK mutant M89A, ATPase assay; type: biochemical; details: result in words
DnaK M89A, sequence (P09372 whole entry): as above
DnaK M89A, sequence (P0A6Y8 whole entry M89A): as the sequence (P0A6Y8 whole entry R56A) above, with A56R, M89A counted along it

DnaK D233A = DnaK D233A (Escherichia coli, UniProt P0A6Y8, D233A); test: GrpE-stimulation of DnaK control mutant D233A, ATPase assay; type: biochemical; details: identical to wild type
DnaK D233A, sequence (P0A6Y8 whole entry D233A): as the sequence (P0A6Y8 whole entry R56A) above, with A56R, D233A counted along it
DnaK D233A, sequence (P09372 whole entry, further chain): as the sequence (P09372 whole entry) above

Solubility = type: physicochemical; details: result in words
DnaK [7] = molecular target: T3, DnaK; test: Intrinsic tryptophan fluorescence of DnaK; type: binding
In short: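 DnaK (5 μM) held in 25 mM HEPES, 10 mM KCl, 5 mM MgCl2, pH 7.5, with 1 mM ADP or ATP and test compound (e.g. 25 or 100 μM). Incubated 30 min at 37 °C in the dark. Excitation 290 nm; emission scanned 300–450 nm or read at 340 nm. Langmuir fit. Triplicate, three independent experiments.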

DnaK-DnaJ [8] = molecular target: T1, DnaK-DnaJ; test: Fluorescence-quenching assay, binding of labeled DnaJ to DnaK; details: not statistically significant (p = 0.07)
[9] = DnaK 5 μM, 25 μM or 100 μM compound

T1 sequence (P0A6Y8 whole entry): as the sequence (P0A6Y8 whole entry) above

## CCCc1nc2c(C)cc(-c3nc4ccccc4n3C)cc2n1Cc1ccc(-c2ccccc2C(=O)O)cc1 [Tel, telmisartan]
DnaK-DnaJ [1]
  Inhibition of the DnaK-DnaJ combination (ATPase): little activity
DnaK-GrpE [2]
  Inhibition of the DnaK-GrpE combination (ATPase): only inhibitors of the DnaK-GrpE combination
DnaK-GrpE [2]; wild type DnaK
  Fold increase in Km of GrpE stimulation, wild type DnaK: ~ 1.5 fold
DnaK [3]
  Activity against DnaK alone (intrinsic ATPase): little activity
DnaK-peptide
  Activity against DnaK-peptide substrate combination (ATPase): little activity
DnaK [4]
  Effect on apparent affinity of DnaK for FITC-HLA: no effect
DnaK [5]
  Competition with FAM-ATP for binding to DnaK: interfered with binding
DnaK [5]; reduced nucleotide affinity
  Effect on FAM-ATP binding, fold: 2 fold
DnaK-GrpE [6]
  Effect on physical interaction between DnaK and GrpE: no effect
DnaJ
  Kd: > 100 µM
GrpE
  Kd: > 100 µM
DnaK R56A
  Ability to block GrpE-stimulation of DnaK R56A: resistant
DnaK M89A
  Ability to block GrpE-stimulation of DnaK M89A: resistant
DnaK D233A
  Fold increase in Km of GrpE stimulation, DnaK D233A: ~ 1.5 fold

## O=c1c(O)c(-c2cc(O)c(O)c(O)c2)oc2cc(O)cc(O)c12 [Myr, myricetin]
DnaK-DnaJ [1]
  Inhibition of the DnaK-DnaJ combination (ATPase): only inhibitors of the DnaK-DnaJ combination

## CC(=O)O[C@H]1C[C@@H]2CC[C@@H]3[C@H](CC[C@@]4(C)[C@H]3C[C@H]([N+]3(C)CCCCC3)[C@@H]4OC(C)=O)[C@@]2(C)C[C@@H]1[N+]1(C)CCCCC1 [PaBr, pancuronium bromide]
DnaK-GrpE [2]
  Inhibition of the DnaK-GrpE combination (ATPase): only inhibitors of the DnaK-GrpE combination
Solubility
  Solubility: weakly soluble

## COc1cc(C(=O)NS(=O)(=O)c2ccccc2C)ccc1Cc1cn(C)c2ccc(NC(=O)OC3CCCC3)cc12 [Zaf, zafirlukast]
DnaK-DnaJ [1]
  Inhibition of the DnaK-DnaJ combination (ATPase): only inhibitors of the DnaK-DnaJ combination
DnaK-GrpE [2]
  IC50: > 200 µM
  Inhibition of the DnaK-GrpE combination (ATPase): weak or no activity
DnaK [3]
  Activity against DnaK alone (intrinsic ATPase): weak or no activity
DnaK-peptide
  Activity against DnaK-peptide substrate combination (ATPase): has activity
DnaK [7]; Apparent affinity KD for ATP-bound DnaK, ATP-bound DnaK
  Kd: > 100 µM
DnaK [7]; Apparent affinity KD for DnaK in the presence of ADP, ADP 1 mM
  Kd: 52 ± 12 µM
DnaK [7]; [9]
  Decrease of tryptophan fluorescence intensity at 342 nm: ~ 25%
  Shift of tryptophan fluorescence peak: ~ 2 nm
DnaK [7]; p = 0.06, result in words
  Effect on Trp fluorescence in the ATP-bound states: no effect
DnaK [4]
  Effect on apparent affinity of DnaK for FITC-HLA: enhanced the apparent affinity
DnaK [5]
  Competition with FAM-ATP for binding to DnaK: unable to compete
DnaK-DnaJ [8]
  Weakening of binding of DnaJ to DnaK, fold: ~ 1.8 fold and ~ 2 fold
